Blank lines part the entries; values can stand above or below the molecule they belong to.
Target: Protein-arginine deiminase type-4 (Homo sapiens) (UniProt Q9UM07)
Assay: residual PAD4 activity, irreversible binding – biochemical, dialysis, BAEE substrate, colorimetric citrulline readout, mechanism study for PAD4 inhibitor project, late-stage follow-up (AID 651627)
Conditions: recombinant PAD4, dialysis, at 100 µM, stronger effect = lower value
In short: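 System: recombinant PAD4 enzyme / Compound: one dose, 100 µM / Incubation: compound pre-incubation, 20 h dialysis, then 15 min substrate reaction at 37 °C / Detection: colorimetric citrulline detection, absorbance at 540 nm / Control set: DMSO-treated enzyme without compound as reference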

Protein-arginine deiminase type-4 (Homo sapiens), sequence (Q9UM07 whole entry, looked up): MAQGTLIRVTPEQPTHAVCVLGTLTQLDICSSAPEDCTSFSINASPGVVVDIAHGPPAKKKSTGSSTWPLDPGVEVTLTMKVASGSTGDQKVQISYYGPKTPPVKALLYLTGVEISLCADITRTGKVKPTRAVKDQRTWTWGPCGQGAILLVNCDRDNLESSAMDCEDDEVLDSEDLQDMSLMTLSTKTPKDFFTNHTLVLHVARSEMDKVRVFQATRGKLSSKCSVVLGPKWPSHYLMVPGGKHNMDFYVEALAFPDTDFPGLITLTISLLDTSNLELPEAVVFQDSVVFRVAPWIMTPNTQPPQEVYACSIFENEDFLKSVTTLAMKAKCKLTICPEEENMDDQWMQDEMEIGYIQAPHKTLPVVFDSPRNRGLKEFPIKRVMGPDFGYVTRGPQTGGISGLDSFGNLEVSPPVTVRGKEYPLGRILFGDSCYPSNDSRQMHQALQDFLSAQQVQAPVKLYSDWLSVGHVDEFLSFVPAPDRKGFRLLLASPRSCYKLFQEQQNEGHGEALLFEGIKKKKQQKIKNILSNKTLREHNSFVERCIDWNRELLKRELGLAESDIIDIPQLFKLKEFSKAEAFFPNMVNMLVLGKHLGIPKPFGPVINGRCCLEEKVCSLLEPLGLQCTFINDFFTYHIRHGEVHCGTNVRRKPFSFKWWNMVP

residual activity after dialysis: 2%
Structure (SMILES): NC1=CC(=O)c2cccnc2C1=O

residual activity after dialysis: 12%
Structure (SMILES): NC1=CC(=O)c2ccc(-c3ccccn3)nc2C1=O

residual activity after dialysis: 0%
Structure (SMILES): COC1=C(Br)C(=O)c2ncccc2C1=O

Second part, the molecule before the results:

Structure (SMILES): COC(=O)c1cccc(-c2ccc3c(n2)C(=O)C(N)=CC3=O)n1
residual activity after dialysis: 13%

Structure (SMILES): NC1=CC(=O)c2ccc(-c3cccc(C(=O)O)n3)nc2C1=O
residual activity after dialysis: 0%
